Source: ChEMBL document CHEMBL1833842, “1,3-Dihydro-2H-indol-2-ones derivatives: design, synthesis, in vitro antibacterial, antifungal and antitubercular study” (2011)
In brackets after ≈: the same amount, converted by molar mass.

How the values were obtained:
[1] = tested on: Aspergillus niger; experiment: Antifungal activity against 10^8 CFU/mL Aspergillus niger MTCC 282 by broth microdilution method; type: functional
Outline: (§1)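 Fungal MTCC cultures came from IMTECH Chandigarh. Mueller-Hinton broth served as growth and dilution medium, with DMSO as diluent. Inoculum was set to 10⁸ CFU/mL by turbidity. Serial dilutions from a 2000 stock gave a primary screen at 500, 250 and 125, followed by a secondary dilution series for actives. MIC was the lowest concentration inhibiting growth.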

[2] = tested on: Mycobacterium tuberculosis; experiment: Antituberculosis activity against 5 x 10^4 inoculum per tube Mycobacterium tuberculosis H37Rv after 24 hrs by Lowenstein-Jensen method; type: functional
Outline: (§2)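 Conventional Lowenstein-Jensen method. Compound dilutions were made from a DMSO stock and added to liquid L-J medium, which was sterilized by inspissation. Tubes were incubated 24 h at 37 °C, then streaked with H37Rv (5 × 10⁴ bacilli per tube) harvested into 0.85% saline. Growth was checked at 12, 22 and 28 days at 37 °C against medium-only controls. MIC was the concentration giving no colonies or <20 colonies.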

[3] = tested on: Escherichia coli; experiment: Antibacterial activity against 10^8 CFU/mL Escherichia coli MTCC 443 by broth microdilution method; type: functional
Outline: (§3)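 MTCC bacterial strains from IMTECH Chandigarh were grown in Mueller-Hinton broth, which was also used to dilute the compounds. Inoculum was turbidity-adjusted to 10⁸ CFU/mL, and DMSO served as diluent. Compounds from a 2000 stock were screened first at 500, 250 and 125; actives were retested in a second dilution series. Tubes were incubated overnight at 37 °C, and MIC was the lowest concentration with no visible growth. Clear tubes were subcultured overnight at 37 °C to tell bacteriostatic from bactericidal.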

[4] = tested on: Klebsiella pneumoniae; experiment: Antibacterial activity against 10^8 CFU/mL Klebsiella pneumoniae MTCC 109 by broth microdilution method; type: functional; outline: as §3
[5] = tested on: Bacillus subtilis; experiment: Antibacterial activity against 10^8 CFU/mL Bacillus subtilis MTCC 441 by broth microdilution method; type: functional; outline: as §3
[6] = tested on: Aspergillus clavatus; experiment: Antifungal activity against 10^8 CFU/mL Aspergillus clavatus MTCC 1323 by broth microdilution method; type: functional; outline: as §1
[7] = tested on: Staphylococcus aureus; experiment: Antibacterial activity against 10^8 CFU/mL Staphylococcus aureus MTCC 96 by broth microdilution method; type: functional; outline: as §3
[8] = tested on: Salmonella typhi; experiment: Antibacterial activity against 10^8 CFU/mL Salmonella typhi MTCC 98 by broth microdilution method; type: functional, Salmonella enterica subsp. enterica serovar Typhi; conditions: Salmonella enterica
Outline: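 Broth microdilution in Mueller-Hinton broth with MTCC strains, inoculum adjusted by turbidity to 10⁸ CFU/mL. Compounds were diluted from DMSO. Primary screen used 500, 250 and 125 concentrations, and actives were serially diluted further. Tubes were incubated overnight at 37 °C. MIC was the lowest concentration with no visible growth. Clear tubes were subcultured overnight at 37 °C to judge bacteriostatic versus bactericidal.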

[9] = tested on: Streptococcus pyogenes; experiment: Antibacterial activity against 10^8 CFU/mL Streptococcus pyogenes MTCC 442 by broth microdilution method; type: functional; outline: as §3
[10] = tested on: Candida albicans; experiment: Antifungal activity against 10^8 CFU/mL Candida albicans MTCC 227 by broth microdilution method; type: functional; outline: as §1
[11] = tested on: Mycobacterium tuberculosis; experiment: Antituberculosis activity against 5 x 10^4 bacilli per tube Mycobacterium tuberculosis H37Rv assessed as growth inhibition at 1000 ug/mL incubated for 24 hrs measured after 28 days; type: functional; conditions: read-out: GI; outline: as §2
[12] = tested on: Pseudomonas aeruginosa; experiment: Antibacterial activity against 10^8 CFU/mL Pseudomonas aeruginosa MTCC 1688 by broth microdilution method; type: functional; outline: as §3
[13] = tested on: Mycobacterium tuberculosis; experiment: Antituberculosis activity against 5 x 10^4 inoculum per tube Mycobacterium tuberculosis H37Rv assessed as growth inhibition at 500 ug/mL incubated for 24 hrs measured after 28 days; type: functional; conditions: read-out: GI; outline: as §2
[14] = tested on: Mycobacterium tuberculosis; experiment: Antituberculosis activity against 5 x 10^4 bacilli per tube Mycobacterium tuberculosis H37Rv assessed as growth inhibition at 25 ug/mL incubated for 24 hrs measured after 28 days; type: functional; conditions: read-out: GI; outline: as §2
[15] = tested on: Mycobacterium tuberculosis; experiment: Antituberculosis activity against 5 x 10^4 bacilli per tube Mycobacterium tuberculosis H37Rv assessed as growth inhibition at 100 ug/mL incubated for 24 hrs measured after 28 days; type: functional; conditions: read-out: GI; outline: as §2
[16] = tested on: Mycobacterium tuberculosis; experiment: Antituberculosis activity against 5 x 10^4 bacilli per tube Mycobacterium tuberculosis H37Rv assessed as growth inhibition at 62.5 ug/mL incubated for 24 hrs measured after 28 days; type: functional; conditions: read-out: GI; outline: as §2
[17] = tested on: Mycobacterium tuberculosis; experiment: Antituberculosis activity against 5 x 10^4 bacilli per tube Mycobacterium tuberculosis H37Rv assessed as growth inhibition at 250 ug/mL incubated for 24 hrs measured after 28 days; type: functional; conditions: read-out: GI; outline: as §2

| SMILES | MIC [1] | MIC [2] | MIC99 [3] | MIC99 [4] | MIC99 [5] | MIC [6] | MIC99 [7] | MIC99 [8] | MIC99 [9] | MIC [10] | inhibition of growth at 1000 µg/mL [11] | MIC99 [12] | inhibition of growth at 500 µg/mL [13] | inhibition of growth at 25 µg/mL [14] | inhibition of growth at 100 µg/mL [15] | inhibition of growth at 62.5 µg/mL [16] | inhibition of growth at 250 µg/mL [17] |
| --- | --- | --- | --- | --- | --- | --- | --- | --- | --- | --- | --- | --- | --- | --- | --- | --- | --- |
| CC1=C(c2nnc(/N=C3\C(=O)Nc4ccc(I)cc43)s2)C(c2ccccc2)NC(=S)N1 (stereo not given) | > 1000 µg/mL | 1000 µg/mL (≈ 1790 µM) | 250 µg/mL (≈ 448 µM) | 200 µg/mL (≈ 358 µM) | 200 µg/mL (≈ 358 µM) | > 1000 µg/mL | 200 µg/mL (≈ 358 µM) | 250 µg/mL (≈ 448 µM) | 200 µg/mL (≈ 358 µM) | > 1000 µg/mL | 98% | 250 µg/mL (≈ 448 µM) | – | – | – | – | – |
| CC1=C(c2nnc(/N=C3\C(=O)Nc4ccc(I)cc43)s2)C(c2ccccc2)NC(=O)N1 (stereo not given) | > 1000 µg/mL | 1000 µg/mL (≈ 1840 µM) | 250 µg/mL (≈ 461 µM) | 250 µg/mL (≈ 461 µM) | 250 µg/mL (≈ 461 µM) | > 1000 µg/mL | 250 µg/mL (≈ 461 µM) | 250 µg/mL (≈ 461 µM) | 200 µg/mL (≈ 369 µM) | > 1000 µg/mL | 98% | 250 µg/mL (≈ 461 µM) | – | – | – | – | – |
| CC1=C(c2nnc(/N=C3\C(=O)Nc4ccc(Br)cc43)s2)C(c2ccccc2)NC(=O)N1 (stereo not given) | 500 µg/mL (≈ 1010 µM) | 500 µg/mL (≈ 1010 µM) | 250 µg/mL (≈ 505 µM) | 200 µg/mL (≈ 404 µM) | 100 µg/mL (≈ 202 µM) | > 1000 µg/mL | 100 µg/mL (≈ 202 µM) | 250 µg/mL (≈ 505 µM) | 100 µg/mL (≈ 202 µM) | 500 µg/mL (≈ 1010 µM) | – | 250 µg/mL (≈ 505 µM) | 98% | – | – | – | – |
| CC1=C(c2nnc(/N=C3\C(=O)Nc4ccccc43)s2)C(c2ccccc2)NC(=S)N1 (stereo not given) | 500 µg/mL (≈ 1160 µM) | 500 µg/mL (≈ 1160 µM) | 500 µg/mL (≈ 1160 µM) | 200 µg/mL (≈ 462 µM) | 200 µg/mL (≈ 462 µM) | 500 µg/mL (≈ 1160 µM) | 200 µg/mL (≈ 462 µM) | 200 µg/mL (≈ 462 µM) | 200 µg/mL (≈ 462 µM) | > 1000 µg/mL | – | 200 µg/mL (≈ 462 µM) | 98% | – | – | – | – |
| CC1=C(c2nnc(/N=C3\C(=O)Nc4ccc(F)cc43)s2)C(c2ccccc2)NC(=S)N1 (stereo not given) | 100 µg/mL (≈ 222 µM) | 25 µg/mL (≈ 55.5 µM) | 62.5 µg/mL (≈ 139 µM) | 100 µg/mL (≈ 222 µM) | 100 µg/mL (≈ 222 µM) | 100 µg/mL (≈ 222 µM) | 62.5 µg/mL (≈ 139 µM) | 100 µg/mL (≈ 222 µM) | 100 µg/mL (≈ 222 µM) | 100 µg/mL (≈ 222 µM) | – | 62.5 µg/mL (≈ 139 µM) | – | 99% | – | – | – |
| CC1=C(c2nnc(/N=C3\C(=O)Nc4ccc(Cl)cc43)s2)C(c2ccccc2)NC(=O)N1 (stereo not given) | 500 µg/mL (≈ 1110 µM) | 100 µg/mL (≈ 222 µM) | 100 µg/mL (≈ 222 µM) | 200 µg/mL (≈ 444 µM) | 200 µg/mL (≈ 444 µM) | 500 µg/mL (≈ 1110 µM) | 200 µg/mL (≈ 444 µM) | 200 µg/mL (≈ 444 µM) | 200 µg/mL (≈ 444 µM) | > 1000 µg/mL | – | 200 µg/mL (≈ 444 µM) | – | – | 98% | – | – |
| CC1=C(c2nnc(/N=C3\C(=O)Nc4ccc([N+](=O)[O-])cc43)s2)C(c2ccccc2)NC(=S)N1 (stereo not given) | 100 µg/mL (≈ 209 µM) | 62.5 µg/mL (≈ 131 µM) | 62.5 µg/mL (≈ 131 µM) | 100 µg/mL (≈ 209 µM) | 100 µg/mL (≈ 209 µM) | 250 µg/mL (≈ 524 µM) | 100 µg/mL (≈ 209 µM) | 100 µg/mL (≈ 209 µM) | 200 µg/mL (≈ 419 µM) | 250 µg/mL (≈ 524 µM) | – | 100 µg/mL (≈ 209 µM) | – | – | – | 99% | – |
| CCn1cc(C(=O)O)c(=O)c2cc(F)c(N3CCNCC3)cc21 [NORFLOXACIN] | – | – | 10 µg/mL (≈ 31.3 µM) | 10 µg/mL (≈ 31.3 µM) | 10 µg/mL (≈ 31.3 µM) | – | 10 µg/mL (≈ 31.3 µM) | 10 µg/mL (≈ 31.3 µM) | 10 µg/mL (≈ 31.3 µM) | – | – | 10 µg/mL (≈ 31.3 µM) | – | – | – | – | – |
| CC1=C(c2nnc(/N=C3\C(=O)Nc4ccc(Br)cc43)s2)C(c2ccccc2)NC(=S)N1 (stereo not given) | 500 µg/mL (≈ 978 µM) | 250 µg/mL (≈ 489 µM) | 200 µg/mL (≈ 391 µM) | 200 µg/mL (≈ 391 µM) | 100 µg/mL (≈ 196 µM) | 500 µg/mL (≈ 978 µM) | 100 µg/mL (≈ 196 µM) | 250 µg/mL (≈ 489 µM) | 100 µg/mL (≈ 196 µM) | 500 µg/mL (≈ 978 µM) | – | 200 µg/mL (≈ 391 µM) | – | – | – | – | 98% |
| O=C(N[C@H](CO)[C@H](O)c1ccc([N+](=O)[O-])cc1)C(Cl)Cl [CHLORAMPHENICOL] | – | – | 50 µg/mL (≈ 155 µM) | 50 µg/mL (≈ 155 µM) | 50 µg/mL (≈ 155 µM) | – | 50 µg/mL (≈ 155 µM) | 50 µg/mL (≈ 155 µM) | 50 µg/mL (≈ 155 µM) | – | – | 50 µg/mL (≈ 155 µM) | – | – | – | – | – |
